# Measured values as given in publication PMC4324418 (ACS Chemical Neuroscience, 2014).
# What was measured:
# wild-type mice [1] = assay: Rotarod; assay type: in vivo, mouse; details: 3–30 mg/kg IP, rotarod 20 rpm
# Method in brief: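 Mice received vehicle (10% Tween 80 in sterile water IP) or test compound (3–30 mg/kg IP). Sixty minutes later they were placed on the rotarod and latency to fall was measured. One-way ANOVA with Dunnett's test.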
# in vivo = details: male, Sprague-Dawley, rat, po, 3 mg/kg, Tmax,p
# rat M1 receptor = assay: Calcium mobilization, selectivity; assay type: cell-based
# Method in brief: (§1)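 Cells were seeded at 15000/well in DMEM with 10% dialyzed FBS, 20 mM HEPES and 1 mM pyruvate, then cultured overnight at 37 °C/5% CO2. M2 and M4 lines were cotransfected with Gqi5. Cells were loaded with 1 μM Fluo-4AM (HBSS, 20 mM HEPES, 2.5 mM probenecid, pH 7.4) for 50 min at 37 °C. ACh was added 140 s after test compound. Calcium signal was expressed as % of the 10 μM ACh maximum.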
# [2] = target: T1, guinea pig adenosine transporter (Cavia porcellus, UniProt H0V4R7); assay: Cerep panel, displacement of [3H]NTBI binding
# T1 sequence (H0V4R7 1-461): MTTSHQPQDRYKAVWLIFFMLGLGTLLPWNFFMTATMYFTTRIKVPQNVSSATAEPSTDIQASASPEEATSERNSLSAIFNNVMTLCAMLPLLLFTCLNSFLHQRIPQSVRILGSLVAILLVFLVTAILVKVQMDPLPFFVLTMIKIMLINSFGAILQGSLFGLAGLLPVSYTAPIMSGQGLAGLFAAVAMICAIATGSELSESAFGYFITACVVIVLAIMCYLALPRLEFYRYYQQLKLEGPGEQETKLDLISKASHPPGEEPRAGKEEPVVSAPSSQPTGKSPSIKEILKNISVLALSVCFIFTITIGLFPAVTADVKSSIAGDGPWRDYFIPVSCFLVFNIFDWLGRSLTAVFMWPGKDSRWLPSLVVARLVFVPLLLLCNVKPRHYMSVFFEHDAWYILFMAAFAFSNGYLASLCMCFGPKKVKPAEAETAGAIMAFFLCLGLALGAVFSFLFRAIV
# [3] = Pharmacokinetic and brain distribution studies in mice; details: for AUC(0-t) / Cmax / Tmax: male, C57BL/6, mouse, in vivo
# [4] = Biotransformation in cryopreserved rat hepatocytes; assay type: in vitro ADME; details: male, Sprague–Dawley rat (data not shown)
# rat M4 receptor [5] = target: T2, rat M4 receptor (Rattus norvegicus, UniProt P08485); assay type: cell-based; details: maximum response as % of the Emax of ACh
# T2 sequence (P08485 1-478): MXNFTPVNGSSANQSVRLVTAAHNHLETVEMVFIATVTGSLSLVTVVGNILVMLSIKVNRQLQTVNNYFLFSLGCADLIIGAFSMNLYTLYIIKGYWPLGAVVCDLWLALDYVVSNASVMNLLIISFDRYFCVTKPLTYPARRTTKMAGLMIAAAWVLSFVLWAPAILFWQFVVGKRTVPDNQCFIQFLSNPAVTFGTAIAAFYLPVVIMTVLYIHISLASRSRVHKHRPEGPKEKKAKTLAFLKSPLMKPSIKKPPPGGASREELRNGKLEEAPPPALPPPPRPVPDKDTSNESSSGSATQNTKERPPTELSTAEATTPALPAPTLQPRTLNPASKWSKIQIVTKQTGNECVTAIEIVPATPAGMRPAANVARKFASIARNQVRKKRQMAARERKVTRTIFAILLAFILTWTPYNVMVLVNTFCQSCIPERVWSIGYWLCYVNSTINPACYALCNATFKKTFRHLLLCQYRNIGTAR
# rat M4 receptor [6] = target: T2, rat M4 receptor; assay: Progressive fold-shift of ACh concentration-response curve; assay type: cell-based; details: operational model of allosterism
# M4 KO mice [7] = assay: Touchscreen pairwise visual discrimination task, M4 KO mice; assay type: in vivo, mouse
# Method in brief: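 Mice aged 8–11 weeks were held at ~85% free-feeding weight, with water freely available. They were trained on touchscreen nosepoke discrimination (60 trials or 60 min) to ≥85% accuracy on 3 consecutive days. Next day: vehicle (10% Tween 80 IP) or test compound (3–30 mg/kg IP) 60 min pre-test, then saline or MK-801 (0.1–0.3 mg/kg IP) 30 min later. Mice were retested drug-free 24 h later. Analysis: ANOVA with Bonferroni tests.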
# rat M3 receptor = assay: Calcium mobilization, selectivity; assay type: cell-based
# Method in brief: as §1
# wild-type mice [8] = assay type: in vivo, mouse; details: data not shown
# Method in brief: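 Wild-type mice received vehicle (10% Tween 80, IP) or test compound (30 mg/kg IP). Thirty minutes later they received saline (IP) or MK-801 (0.3 mg/kg IP).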
# M4 KO mice [9] = assay: MK-801-induced hyperlocomotion in M4 KO mice; assay type: in vivo, mouse
# Method in brief: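 Wild-type and M4 KO mice were habituated 90 min in a photobeam open field. They then received vehicle (10% Tween 80 IP), followed 30 min later by saline or MK-801 IP, and activity was recorded for 120 min. Distance traveled was binned per 5 min. Totals covered t = 120 to 240 min and were analyzed by ANOVA with Bonferroni post hoc tests.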
# wild-type mice [10] = assay: MK-801-induced locomotor and nonlocomotor open field behaviors; assay type: in vivo, mouse
# Method in brief: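 After 90 min open-field habituation, mice received vehicle (10% Tween 80 IP) or test compound (3–30 mg/kg IP). Saline or MK-801 (0.3 mg/kg IP) followed 30 min later. Over the next 120 min, ambulatory episodes, vertical counts, stereotypic counts and resting time were scored. Groups were 7–13 mice; ANOVA with Bonferroni tests.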
# [11] = M4 KO, VU0467154 10.0 mg/kg IP + MK-801 0.30 mg/kg IP
# [12] = M4 KO, VU0467154 10.0 mg/kg IP + vehicle
smiles,measurement,setting,value
"Cc1nnc2sc(C(=O)NCc3ccc(S(=O)(=O)C(F)(F)F)cc3)c(N)c2c1C [VU0467154, 5-amino-3,4-dimethyl-N-(4-((trifluoromethyl)sulfonyl)benzyl)thieno[2,3-c]pyridazine-6-carboxamide]",latency to fall,wild-type mice [1],did not alter the latency to fall
same,Tmax,in vivo,~3 h
same,potentiation of ACh response (calcium response),rat M1 receptor,lack of a calcium response
same,Ki,[2],98 nM
same,AUC(0-t),"[3]; ip, 3 mg/kg",9.2 µM·h
same,Cmax,"[3]; ip, 3 mg/kg",2 µM
same,Tmax,"[3]; ip, 3 mg/kg",1 h
same,AUC(0-t),"[3]; ip, 10 mg/kg",39 µM·h
same,Cmax,"[3]; ip, 10 mg/kg",5.6 µM
same,Tmax,"[3]; ip, 10 mg/kg",0.5 h
same,Tmax,"[3]; ip, 30 mg/kg",0.5 h
same,AUC(0-t),"[3]; po, 10 mg/kg",46 µM·h
same,Cmax,"[3]; po, 10 mg/kg",7.6 µM
same,Tmax,"[3]; po, 10 mg/kg",1 h
same,AUC(0-t),"[3]; po, 30 mg/kg",66 µM·h
same,Cmax,"[3]; po, 30 mg/kg",11 µM
same,Tmax,"[3]; po, 30 mg/kg",1 h
same,brain AUC0–24h,"[3]; mouse, IP 3 mg/kg, brain",5.9 µM·h
same,turnover in hepatocytes,[4],low turnover
same,%AChmax,rat M4 receptor [5],68%
same,efficacy cooperativity factor (log β),rat M4 receptor [6],0.91
same,efficacy cooperativity factor β,rat M4 receptor [6],8.17
same,reversal of MK-801-induced pairwise discrimination deficit,M4 KO mice [7]; M4 KO mice,did not reverse the MK-801-induced pairwise discrimination deficit
same,response accuracy on the test day,"M4 KO mice [7]; M4 KO, MK-801 in combination with VU0467154 (vehicle 91%)",64%
same,correct reward collection latency,M4 KO mice [7]; [11],1.57 ± 0.07 s
same,correct touch latency,M4 KO mice [7]; [11],8.45 ± 1.57 s
same,time to complete 60 trials,M4 KO mice [7]; [11],1120 ± 95.5 s
same,correct reward collection latency,M4 KO mice [7]; [12],3.19 ± 0.73 s
same,correct touch latency,M4 KO mice [7]; [12],22.81 ± 8.86 s
same,time to complete 60 trials,M4 KO mice [7]; [12],2080 ± 384.9 ^e s
same,potentiation of ACh response (calcium response),rat M3 receptor,lack of a calcium response
same,serotonin utilization in the NAS and CP,wild-type mice [8],Neither single nor combined administration of VU0467154 with MK-801 altered serotonin utilization
same,effect on MK-801-induced hyperlocomotion,M4 KO mice [9],had no effect on the time course of MK-801-induced hyperlocomotion
same,reversal of MK-801-induced increases in ambulatory episodes and vertical counts,wild-type mice [10],potently reversed
same,reversal of MK-801-mediated increase in stereotypic counts and decreases in resting time,wild-type mice [10],appeared to be less potent
